Source: ChEMBL document CHEMBL1148839, “Synthesis of new xanthone analogues and their biological activity test--cytotoxicity, topoisomerase II inhibition, and DNA cross-linking study” (Bioorg Med Chem Lett, 2007)

Key:
LNCaP = experiment: Cytotoxicity against human LnCap cells after 4 days by MTT assay; type: functional, cell-based; conditions: 96 h
How it was run: (§1)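 Cells from ATCC seeded at 2-4×10^4 per well, attached overnight in medium with 10% FBS, 37 °C, 5% CO2. On day 1 medium replaced with medium containing graded compound concentrations. On day 4 MTT added (final 0.5 mg/mL), 4 h further incubation, DMSO solubilization, absorbance at 570 nm. IC50 from four-parameter logistic fit; each value average of four experiments.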

MCF7 = experiment: Cytotoxicity against human MCF7 cells after 4 days by MTT assay; type: functional, cell-based; conditions: MCF7, 96 h; how it was run: as §1
HCT-116 = experiment: Cytotoxicity against human HCT116 cells after 4 days by MTT assay; type: functional, cell-based; conditions: HCT-116, 96 h; how it was run: as §1
MDA-MB-231 = experiment: Cytotoxicity against human MDA-MB-231 cells after 4 days by MTT assay; type: functional, cell-based; conditions: MDA-MB-231, 96 h; how it was run: as §1
HeLa = experiment: Cytotoxicity against human HeLa cells after 4 days by MTT assay; type: functional, cell-based; conditions: 96 h; how it was run: as §1
Homo sapiens = organism: Homo sapiens; experiment: Inhibition of human topoisomerase 2-mediated DNA relaxation at 100 uM relative to etoposide
How it was run: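 Relaxation assay: supercoiled pBR322 plasmid DNA (0.3 µg) incubated with 0.2 unit human topoisomerase II and compound (20 and 100 µM), 37 °C, 30 min. Etoposide as positive control. Inhibition ratio calculated from gel band densitometry.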

Escherichia coli = experiment: Effect on pBR322 DNA cross linking activity after 1 hr
How it was run: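 Linearized pBR322 DNA (0.5 µg) incubated with compound at 0, 10, 50, 100, 200 µM for 1 h at room temperature in 10 mM Tris-HCl pH 7.5. Run on 1.2% alkaline agarose gel (40 mM NaOH, 1 mM EDTA running buffer), neutralized, ethidium bromide stained, UV visualized.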

`O=c1c2ccccc2oc2cc(OCC3CO3)cc(O)c12` (configuration not stated) showed an IC50 (LNCaP) of 93.1 µM, an IC50 (MCF7) of 68.4 µM and an IC50 (HCT-116) of 80.8 µM. For the same compound, the IC50 (MDA-MB-231) was greater than 100 µM and the IC50 (HeLa) was 68.7 µM.

Work on `COc1cccc2c(=O)c3c(O)cc(OCC4CO4)cc3oc12` (configuration not stated) yielded an IC50 (LNCaP) greater than 100 µM, an IC50 (MCF7) greater than 100 µM and an IC50 (HCT-116) greater than 100 µM. It also gave an IC50 (MDA-MB-231) greater than 100 µM and an IC50 (HeLa) greater than 100 µM.

`O=c1c2ccccc2oc2cc(OCC3CO3)cc(OCC3CO3)c12` (configuration not stated) showed an IC50 (LNCaP) of 9 µM, an IC50 (MCF7) of 3.2 µM and an IC50 (HCT-116) of 10.2 µM. It also gave an IC50 (MDA-MB-231) of 12.8 µM, an IC50 (HeLa) of 23.3 µM and an inhibition (Homo sapiens) of 100%. For the same compound, the Activity (Escherichia coli) was “Dose-dependent effect”.

`O=c1c2ccccc2oc2cc(OCC(O)CBr)cc(O)c12` (configuration not stated) was tested, and the IC50 (LNCaP) was 64.4 µM, the IC50 (MCF7) was 53.5 µM and the IC50 (HCT-116) was 16.9 µM. The IC50 (MDA-MB-231) was 76.3 µM, the IC50 (HeLa) was 98.1 µM and the inhibition (Homo sapiens) was 57%.

In the case of `O=c1c2ccccc2oc2cc(OCC(O)CCl)cc(O)c12` (configuration not stated), the IC50 (LNCaP) is reported as greater than 100 µM, the IC50 (MCF7) is reported as greater than 100 µM and the IC50 (HCT-116) is reported as greater than 100 µM. It also gave an IC50 (MDA-MB-231) greater than 100 µM and an IC50 (HeLa) greater than 100 µM.

`COc1cccc2c(=O)c3c(O)cc(OCC(O)CBr)cc3oc12` (configuration not stated) gave an IC50 (LNCaP) greater than 100 µM, an IC50 (MCF7) of 97.8 µM and an IC50 (HCT-116) greater than 100 µM. It also gave an IC50 (MDA-MB-231) of 99.8 µM and an IC50 (HeLa) greater than 100 µM.

Compound `COc1cccc2c(=O)c3c(O)cc(OCC(O)CCl)cc3oc12` (configuration not stated) has an IC50 (LNCaP) greater than 100 µM, an IC50 (MCF7) greater than 100 µM and an IC50 (HCT-116) of 31.4 µM. It also gave an IC50 (MDA-MB-231) of 81.4 µM and an IC50 (HeLa) of 60.3 µM.

With `COc1cccc2c1C(=O)c1c(O)c3c(c(O)c1C2=O)C[C@@](O)(C(=O)CO)C[C@@H]3O[C@H]1C[C@H](N)[C@H](O)[C@H](C)O1` [DOXORUBICIN] the IC50 (LNCaP) was 4.6 µM, the IC50 (HCT-116) was 7.7 µM and the IC50 (MDA-MB-231) was 17.6 µM. The IC50 (HeLa) was 3.3 µM.
